Screening results deposited in PubChem by Sanford-Burnham Center for Chemical Genomics.
A selection: hits, their analogues and other compounds. The true share with any hit is near 1.1%.
PMI act hi M6P: human PMI activators, high substrate, primary screen, biochemical, fluorescence intensity, near-saturating mannose 6-phosphate | Mannose-6-phosphate isomerase (Homo sapiens), P34949 | coupled PMI enzyme assay, resazurin fluorescence, 20 min; hits give high values; 1 = untreated enzyme, 0 = substrate-free blank | activation factor at 20 µM | 190,000 tested, 0.34% active;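 active = activation factor of 2 or more at 20 µM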
Target sequence (P34949 whole entry, looked up): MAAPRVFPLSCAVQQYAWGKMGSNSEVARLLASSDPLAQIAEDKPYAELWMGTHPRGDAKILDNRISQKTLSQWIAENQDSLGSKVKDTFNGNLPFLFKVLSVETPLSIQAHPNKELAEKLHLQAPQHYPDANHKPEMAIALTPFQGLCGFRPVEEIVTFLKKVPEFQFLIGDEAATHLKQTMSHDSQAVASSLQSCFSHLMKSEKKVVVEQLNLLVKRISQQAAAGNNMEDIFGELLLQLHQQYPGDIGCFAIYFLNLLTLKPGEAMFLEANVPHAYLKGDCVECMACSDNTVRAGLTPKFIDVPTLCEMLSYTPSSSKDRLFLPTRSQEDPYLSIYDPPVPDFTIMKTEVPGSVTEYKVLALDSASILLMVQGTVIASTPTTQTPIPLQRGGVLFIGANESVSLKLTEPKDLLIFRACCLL
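Test system: Human PMI in coupled enzyme assay | Input: 15 ng/mL PMI | Medium: HEPES-buffered pH 7.4 with magnesium and detergent | Compound: One concentration, 20 µM, in 1% DMSO | Incubation: Enzyme reaction with compound 20 min at room temperature | Detection: Diaphorase-driven resazurin-to-resorufin fluorescence, excitation 544, emission 590 nm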
PMI activator: activators of human PMI, primary screen, biochemical, fluorescence intensity, near-Km mannose 6-phosphate; AID 1214, 2008; activation factor at 20 µM; purified human PMI, coupled resazurin fluorescence, 20 min; hits give high values; 1 = vehicle control, 0 substrate-free wells; 190,000 tested, 0.005% active; Mannose-6-phosphate isomerase (Homo sapiens), P34949;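 active = activation factor of 2 or more at 20 µM, relative to plate controls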
G6PDH CS: L. mesenteroides G6PDH inhibitors, counter-screen for G6PDH-coupled screening assays, biochemical, Leuconostoc mesenteroides enzyme; glucose-6-phosphate dehydrogenase [Leuconostoc mesenteroides]; Purified L. mesenteroides G6PDH, diaphorase/resazurin coupled fluorescence, 45 min; inhibition, % at 5 µM; 200,000 tested, 0.12% active; AID 1020, 2008; in the data active = inhibition above about 50%
Diaph act CS: compounds boosting diaphorase resazurin reduction – biochemical, uHTS, resorufin fluorescence, counter-screen for diaphorase-coupled primary assays, primary screen | Diaphorase/resazurin coupled assay, 16 min; hits give high values; 1 = vehicle wells, 0 = NADH-free wells | activation factor at 20 µM | 190,000 tested, 0.005% active | AID 1229, 2008;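 active = diaphorase activity raised at least twofold by the compound at 20 µM; inactive = activation factor below 2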
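Material: Clostridium kluyveri diaphorase, purified enzyme; Quantity: enzyme 0.07 U/mL final; Medium: HEPES pH 7.4 buffer with MgCl2 and Tween 20; Dosing: single compound dose of 20 µM, 1% DMSO final; Schedule: 16 min reaction at room temperature; Measured by: red resorufin fluorescence at 544/590 nm excitation/emission.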
Diaphorase inh: diaphorase inhibitors and chemical oxidizers, primary screen, counter-screen for diaphorase-coupled primary assays, biochemical, uHTS, resorufin fluorescence; diaphorase resazurin-to-resorufin fluorescence, NADH, 16 min; bacterial (C. kluyveri) enzyme, not human; inhibition, % at 20 µM; 190,000 tested, 0.69% active;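 active = primary screen inhibition at 20 µM above a set limit, cut at about 50% in these data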
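Test system: bacterial diaphorase enzyme (C. kluyveri); Quantity: 0.14 U/mL diaphorase, enzyme working solution; Times: reaction incubation of 16 min at room temperature; Measured by: fluorescence of resorufin formed from resazurin, Ex 544/Em 590 nm; Benchmarks: positive control minus NADH, DMSO neutral control.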
Each line names hits and unclear results; the compound was inactive in the other large screens.

CC(=Nc1ccccc1)Nc1ccccc1	none
CCn1c(=O)n(CC)c2cc(S(N)(=O)=O)ccc21	none
Cc1cc(C)c2c(N)c(C(=O)N3CCCCCC3)sc2n1	PMI act hi M6P 2.3
CCN(CCO)c1ncnc2c1sc1nc(C(C)C)c3c(c12)CC(C)(C)OC3	Diaphorase inh 63
COc1ccc(-c2nc(N)nc(C)c2Oc2ccccc2Br)c(O)c1	none
c1ccc(Nc2ccccn2)cc1	none
COc1cccc(C(=O)Oc2ccc(N3C(=O)CCC3=O)c(C)c2)c1	none
O=C(c1c[nH]c(C(=O)C(Cl)(Cl)Cl)c1)c1ccc(F)cc1Cl	Diaphorase inh 59.8
N#Cc1c(C(F)(F)F)cc(=O)[nH]c1SCC(=O)O	none
CCOC(=O)CCSc1nnc(-c2cccnc2)n1-c1ccccc1OC	none
Cc1nccn1CCC(=O)Nc1ccc(Cl)cc1	none
O=C(NC1CCCCC1)C1CC(O)CN1C(=O)OCc1ccccc1 (stereo not given)	none
O=C(COc1ccccc1C(=O)N/N=C\c1ccc(O)c(O)c1)N/N=C/c1ccc(O)c(O)c1	Diaphorase inh 69.8
CCC1(C)Cc2nc3sc(C(=O)O)c(N)c3cc2CO1 (stereo not given)	PMI act hi M6P 2.2
CCCCCCCCCCS(=O)(=O)N/N=C/c1ccc(O)cc1	none
CC(C)N=c1scc(-c2cccs2)n1/N=C/c1ccc(O)c(O)c1O	Diaphorase inh 65.7
CCOC(=O)C(=O)NNc1cccc(C)c1C	PMI act hi M6P 2.2
CC1CC(C)CN(c2ccc(C(=O)NCc3ccc4c(c3)OCO4)cc2[N+](=O)[O-])C1 (stereo not given)	none
Fc1ccc(NC(=S)Nc2ccc3nccnc3c2)cc1	Diaphorase inh 64.4
CC(SCc1ccccc1)C(=O)N/N=C/c1ccc2c(c1)OCO2 (stereo not given)	none
O/C(=C\c1nc2ccccc2nc1/C=C(\O)c1ccccc1)c1ccccc1	G6PDH CS 51
CC(C)c1ccc(S(=O)(=O)c2ccc(NN)cc2)cc1	PMI act hi M6P 2.2
S=C(c1ccc2c(c1)OCO2)N1CCCC1	none
O=C(N/N=C/c1oc(O)c2ccccc12)c1ccccc1	PMI act hi M6P 2.4
O=C(Nc1ccccc1)C1=C[C@@H](c2ccc(Br)cc2)C[C@@H](OCCCCO)O1	Diaphorase inh 63.1
Cc1cc(OCC(=O)Nc2ccc(S(=O)(=O)NC3=NCCCCC3)cc2)c(C(C)C)cc1Cl	none
O=C(O)c1cc(N2N=C(C(F)(F)F)/C(=C/C=C/c3ccco3)C2=O)ccc1Cl	PMI act hi M6P 2.2, Diaphorase inh 56.0
Oc1ccc(CN2CCCc3ccccc32)c2cccnc12	Diaphorase inh 77
Cc1ccc([N+](=O)[O-])cc1-c1[nH]c(-c2ccc(O)c(O)c2)nc1-c1ccccc1	Diaphorase inh 64
Cc1[nH]nc2c1C(c1cccs1)C1=C(CC(C)(C)CC1=O)N2 (stereo not given)	none
CC(C)C(=O)N1CCc2cc(-c3csc(N)n3)ccc21	PMI act hi M6P 2.1
CCOC(=O)c1c(-c2ccccc2)csc1NC(=O)/C(C#N)=C/c1ccc(O)c(OC)c1	none
O=C(O)/C=C/C(=O)Nc1ccc2c(c1)NC(=O)CO2	Diaphorase inh 61
COc1cccc(/C=N/n2c(-c3n[nH]c4c3CCC4)n[nH]c2=S)c1O	Diaphorase inh 58.3
CN=c1scc(-c2ccccc2F)n1/N=C/c1ccc(O)c(O)c1O	Diaphorase inh 68.1
O=C(O)c1cccc(N/N=C/c2cccnc2)c1	PMI act hi M6P 2.5, PMI activator 2
COc1ccc(NC(=O)C2CCCN(S(=O)(=O)c3ccc4c(c3)oc(=O)n4C)C2)c(OC)c1 (stereo not given)	none
Cc1ccc(NC(=O)Cn2nc(C)c(S(=O)(=O)N(C)C)c2C)cc1C	none
CN1CCC(N(C)C(=O)CCc2nc3ccccc3n2-c2ccccc2)CC1	Diaphorase inh 74
Cc1cc(C)c(C#N)c(SCc2[nH]nc3c2C(c2ccc(F)cc2)C(C#N)=C(N)O3)n1 (stereo not given)	none
CCn1c2ccccc2c2nc3cc(C(=O)O)ccc3nc21	Diaphorase inh 59.7
COc1ccc(NC(=O)c2ccc(Oc3ncccn3)cc2)cc1	none
Cc1cc(C(=O)CSc2n[nH]c(-c3ccccc3F)n2)c(C)n1Cc1cccs1	Diaphorase inh 50
COc1ccc(OC)c(N(CC(=O)Nc2ccc3c(c2)OCCO3)S(C)(=O)=O)c1	none
c1ccc(Nc2cccc(Nc3ccccc3)n2)cc1	Diaphorase inh 54.9
COc1ccccc1-n1cc(CN2CCN(C3CCCCC3)C(CCO)C2)cn1 (stereo not given)	none
Cc1ccc(C(=O)CSc2n[nH]c(-c3ccco3)n2)cc1C	Diaphorase inh 53.5
Cc1cccc(NCc2ccc(O)c3ncccc23)c1C	Diaphorase inh 80.3
CC(C)c1nc2sc3c(=O)n(N)cnc3c2c2c1COC(C)(C)C2	none
Cc1csc(SCC(=O)c2cc(C)n(Cc3cccs3)c2C)n1	none
CCOC(=O)C(=O)NNc1ccccc1C	PMI act hi M6P 2.2
CCN(CC)c1nc2c3c(nc4c(c3c1C#N)CC(=O)N4c1ccc(Cl)cc1)NC(C)=N2	Diaphorase inh 58.4
COc1cc(C(=O)O/N=C2/C=C(C)C(=O)C=C2C)cc(OC)c1OC	none
Cc1ccc(C(C(=O)NCc2ccco2)N(C(=O)CNC(=O)c2cccs2)c2c(C)cc(C)cc2C)cc1 (stereo not given)	none
CCC(CC)C(=O)N1CCN(c2ccccc2)CC1	PMI act hi M6P 2.8
CC(C)CC1c2[nH]c3ccccc3c2CCN1C(=O)CCC(=O)N(C)C (stereo not given)	none
CC1(C)CC(=O)c2cc(C(=O)Nn3cnnc3)c(=O)n(-c3ccccc3)c2C1	none
Cc1sc2nc(C(C)Sc3n[nH]c(N)n3)[nH]c(=O)c2c1C (stereo not given)	none
COc1ccc(N2CCN(C(c3ccccc3)c3nnnn3Cc3ccc(F)cc3)CC2)cc1 (stereo not given)	none
N=C1/C(=C/c2ccc(-c3cccc(C(=O)O)c3)o2)C(=O)N=C2SC=C(c3ccccc3)N12	Diaphorase inh 53.7
